Results reported in ChEMBL document CHEMBL1157912, “Impact of nature and length of linker incorporated in agonists on toll-like receptor 9-mediated immune responses” (J Med Chem, 2010).

Legend:
[1] = biological target: T1, Toll-like receptor 9 (Homo sapiens) (UniProt Q9NR96); experiment: Induction of TLR9-mediated immune stimulation in human PBMC assessed as MIP1beta production at 10 ug/ml after 24 hrs by luminex multiplex assay (RVb = 0.03 +/- 0.02 ng/ml)
T1 sequence (whole entry): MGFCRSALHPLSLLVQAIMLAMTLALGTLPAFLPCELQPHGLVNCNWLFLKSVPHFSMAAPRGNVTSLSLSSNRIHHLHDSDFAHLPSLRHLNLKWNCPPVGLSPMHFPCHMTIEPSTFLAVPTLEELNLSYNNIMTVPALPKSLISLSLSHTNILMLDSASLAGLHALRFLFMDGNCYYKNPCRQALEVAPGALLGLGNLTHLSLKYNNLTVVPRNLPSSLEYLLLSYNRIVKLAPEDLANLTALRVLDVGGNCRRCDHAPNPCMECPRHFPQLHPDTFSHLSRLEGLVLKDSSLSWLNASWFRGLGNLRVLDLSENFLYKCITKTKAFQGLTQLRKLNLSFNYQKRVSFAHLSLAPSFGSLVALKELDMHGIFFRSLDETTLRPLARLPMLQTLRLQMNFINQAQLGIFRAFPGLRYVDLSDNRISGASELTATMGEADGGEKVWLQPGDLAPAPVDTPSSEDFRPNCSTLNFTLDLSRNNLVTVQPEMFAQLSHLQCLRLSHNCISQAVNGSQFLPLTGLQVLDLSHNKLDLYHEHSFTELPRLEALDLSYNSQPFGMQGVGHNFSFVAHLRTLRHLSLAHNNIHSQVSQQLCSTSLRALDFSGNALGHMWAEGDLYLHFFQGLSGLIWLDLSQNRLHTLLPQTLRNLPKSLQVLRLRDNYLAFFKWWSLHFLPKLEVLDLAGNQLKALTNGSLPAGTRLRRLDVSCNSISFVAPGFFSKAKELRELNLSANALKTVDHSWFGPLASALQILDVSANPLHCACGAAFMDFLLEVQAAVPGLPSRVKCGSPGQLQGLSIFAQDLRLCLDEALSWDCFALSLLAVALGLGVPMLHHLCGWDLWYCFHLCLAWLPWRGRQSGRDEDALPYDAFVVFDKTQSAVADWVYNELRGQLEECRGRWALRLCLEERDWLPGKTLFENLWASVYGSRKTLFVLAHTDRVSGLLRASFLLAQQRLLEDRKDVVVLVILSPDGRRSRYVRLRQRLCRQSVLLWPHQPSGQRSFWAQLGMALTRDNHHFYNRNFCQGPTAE

[2] = biological target: T2, Toll-like receptor 9 (Mus musculus) (UniProt Q9EQU3); experiment: Activation of mouse TLR9 expressed in HEK293 cells assessed as induction of NF-kappaB activity after 18 hrs by SEAP assay; format: cell-based
T2 sequence (whole entry): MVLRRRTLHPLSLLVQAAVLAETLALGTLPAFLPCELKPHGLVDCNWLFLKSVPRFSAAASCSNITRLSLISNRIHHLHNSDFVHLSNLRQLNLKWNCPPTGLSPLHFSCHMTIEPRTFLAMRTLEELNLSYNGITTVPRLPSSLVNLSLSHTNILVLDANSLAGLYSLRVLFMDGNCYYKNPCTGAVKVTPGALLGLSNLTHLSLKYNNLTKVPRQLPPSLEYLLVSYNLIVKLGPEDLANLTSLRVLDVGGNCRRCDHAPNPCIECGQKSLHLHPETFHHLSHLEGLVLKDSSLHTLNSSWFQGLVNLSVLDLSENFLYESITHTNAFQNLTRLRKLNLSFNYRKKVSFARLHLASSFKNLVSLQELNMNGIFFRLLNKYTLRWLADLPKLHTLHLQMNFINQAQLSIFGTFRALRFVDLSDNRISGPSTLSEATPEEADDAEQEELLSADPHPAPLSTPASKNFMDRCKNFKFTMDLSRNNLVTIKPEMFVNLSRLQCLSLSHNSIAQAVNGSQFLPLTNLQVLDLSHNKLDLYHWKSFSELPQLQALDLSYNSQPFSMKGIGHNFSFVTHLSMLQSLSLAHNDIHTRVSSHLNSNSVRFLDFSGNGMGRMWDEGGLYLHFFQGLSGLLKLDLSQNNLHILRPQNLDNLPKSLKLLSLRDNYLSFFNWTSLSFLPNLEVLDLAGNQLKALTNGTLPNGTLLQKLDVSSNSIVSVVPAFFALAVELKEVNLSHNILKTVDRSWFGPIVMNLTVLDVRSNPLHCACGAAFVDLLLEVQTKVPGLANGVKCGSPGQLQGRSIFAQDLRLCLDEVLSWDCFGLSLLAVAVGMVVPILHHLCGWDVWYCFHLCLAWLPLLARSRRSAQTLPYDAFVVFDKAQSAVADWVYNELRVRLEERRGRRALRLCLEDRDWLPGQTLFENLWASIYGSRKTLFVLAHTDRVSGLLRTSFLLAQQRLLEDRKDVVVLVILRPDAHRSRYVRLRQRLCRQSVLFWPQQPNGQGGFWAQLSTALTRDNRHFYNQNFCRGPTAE
How it was run: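 HEK293 cells stably expressing mouse TLR9 were grown in DMEM with 10% heat-inactivated FBS. At 80% confluence they were transiently transfected with a SEAP reporter plasmid (100 ng/well, lipofectamine) for 6 h. Medium was then replaced and agonists were added for 18 h. Supernatant SEAP was read with QuantiBlue substrate at 620-645 nm. Results are expressed as fold NF-κB activity over PBS control.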

[3] = biological target: T1, Toll-like receptor 9 (Homo sapiens); experiment: Induction of TLR9-mediated immune stimulation in human PBMC assessed as IP10 production at 10 ug/ml after 24 hrs by luminex multiplex assay (RVb = 0.00 ng/ml)
[4] = biological target: T1, Toll-like receptor 9 (Homo sapiens); experiment: Induction of TLR9-mediated immune stimulation in human PBMC assessed as IL6 production at 2 ug/ml after 24 hrs by luminex multiplex assay (RVb = 0.01 ng/ml)
[5] = biological target: T1, Toll-like receptor 9 (Homo sapiens); experiment: Induction of TLR9-mediated immune stimulation in human PBMC assessed as IL6 production at 10 ug/ml after 24 hrs by luminex multiplex assay (RVb = 0.01 ng/ml)
[6] = biological target: T1, Toll-like receptor 9 (Homo sapiens); experiment: Induction of TLR9-mediated immune stimulation in human PBMC assessed as MCP1 production at 10 ug/ml after 24 hrs by luminex multiplex assay (RVb = 0.08 +/- 0.02 ng/ml)
[7] = biological target: T1, Toll-like receptor 9 (Homo sapiens); experiment: Induction of TLR9-mediated immune stimulation in human PBMC assessed as MCP1 production at 2 ug/ml after 24 hrs by luminex multiplex assay (RVb = 0.08 +/- 0.02 ng/ml)
[8] = biological target: T2, Toll-like receptor 9 (Mus musculus); experiment: Induction of TLR9-mediated IL12 production in C57BL/6 mouse spleen cells after 24 hrs by ELISA; format: cell-based
How it was run: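 C57BL/6 mouse spleen cells were cultured with agonists at 0.1, 0.3, 1, 3 and 10 μg/mL for 24 h. Secreted IL-12 and IL-6 in the supernatants were measured by ELISA. Values are averages of triplicate wells from one representative of at least two independent experiments.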

[9] = biological target: T1, Toll-like receptor 9 (Homo sapiens); experiment: Induction of TLR9-mediated immune stimulation in human PBMC assessed as MIP1alpha production at 10 ug/ml after 24 hrs by luminex multiplex assay (RVb = 0.01 ng/ml)

Row | Activity [1] [ng/mL] | Activity [2] | Activity [3] [ng/mL] | Activity [4] [ng/mL] | Activity [5] [ng/mL] | Activity [6] [ng/mL] | Activity [7] [ng/mL] | Activity [8] | Activity [9] [ng/mL] | Compound
1 | 1.76 | Dose-dependent effect | 0.99 | 0.54 | 0.73 | 43.5 | 13.2 | Dose-dependent effect | 0.32 | Cc1cn([C@H]2C[C@H](OCC[C@H](O)COP(=O)(S)O[C@H]3C[C@H](n4cc(C)c(=O)[nH]c4=O)O[C@@H]3COP(=O)(S)O[C@H]3[C@@H](O)[C@H](n4ccc(N)nc4=O)O[C@@H]3COP(=O)(S)O[C@H]3C[C@H](n4cc(C)c(=O)[nH]c4=O)O[C@@H]3COP(=O)(S)O[C@H]3C[C@H](n4cc(C)c(=O)[nH]c4=O)O[C@@H]3COP(=O)(S)O[C@H]3C[C@H](n4ccc5c(=O)[nH]c(N)nc54)O[C@@H]3COP(=O)(S)O[C@H]3[C@@H](O)[C@H](n4ccc(N)nc4=O)O[C@@H]3COP(=O)(S)O[C@H]3C[C@H](n4cc(C)c(=O)[nH]c4=O)O[C@@H]3COP(=O)(S)O[C@H]3[C@@H](O)[C@H](n4cnc5c(=O)[nH]c(N)nc54)O[C@@H]3COP(=O)(S)O[C@H]3C[C@H](n4cc(C)c(=O)[nH]c4=O)O[C@@H]3COP(=O)(S)O[C@H]3[C@@H](O)[C@H](n4ccc(N)nc4=O)O[C@@H]3COP(=O)(S)O[C@H]3C[C@H](n4cc(C)c(=O)[nH]c4=O)O[C@@H]3CO)[C@@H](COP(=O)(S)O[C@H]3[C@@H](O)[C@H](n4ccc(N)nc4=O)O[C@@H]3COP(=O)(S)O[C@H]3C[C@H](n4cc(C)c(=O)[nH]c4=O)O[C@@H]3COP(=O)(S)O[C@H]3C[C@H](n4cc(C)c(=O)[nH]c4=O)O[C@@H]3COP(=O)(S)O[C@H]3C[C@H](n4ccc5c(=O)[nH]c(N)nc54)O[C@@H]3COP(=O)(S)O[C@H]3[C@@H](O)[C@H](n4ccc(N)nc4=O)O[C@@H]3COP(=O)(S)O[C@H]3C[C@H](n4cc(C)c(=O)[nH]c4=O)O[C@@H]3COP(=O)(S)O[C@H]3[C@@H](O)[C@H](n4cnc5c(=O)[nH]c(N)nc54)O[C@@H]3COP(=O)(S)O[C@H]3C[C@H](n4cc(C)c(=O)[nH]c4=O)O[C@@H]3COP(=O)(S)O[C@H]3[C@@H](O)[C@H](n4ccc(N)nc4=O)O[C@@H]3COP(=O)(S)O[C@H]3C[C@H](n4cc(C)c(=O)[nH]c4=O)O[C@@H]3CO)O2)c(=O)[nH]c1=O (stereo partly drawn)
2 | 2.45 | Dose-dependent effect | 0.03 | 0.3 | 0.89 | 9.5 | 0.25 | Dose-dependent effect | 0.76 | Cc1cn([C@H]2C[C@H](O[C@@H]3C[C@@H](O)C[C@@H](OP(=O)(S)O[C@H]4C[C@H](n5cc(C)c(=O)[nH]c5=O)O[C@@H]4COP(=O)(S)O[C@H]4[C@@H](O)[C@H](n5ccc(N)nc5=O)O[C@@H]4COP(=O)(S)O[C@H]4C[C@H](n5cc(C)c(=O)[nH]c5=O)O[C@@H]4COP(=O)(S)O[C@H]4C[C@H](n5cc(C)c(=O)[nH]c5=O)O[C@@H]4COP(=O)(S)O[C@H]4C[C@H](n5ccc6c(=O)[nH]c(N)nc65)O[C@@H]4COP(=O)(S)O[C@H]4[C@@H](O)[C@H](n5ccc(N)nc5=O)O[C@@H]4COP(=O)(S)O[C@H]4C[C@H](n5cc(C)c(=O)[nH]c5=O)O[C@@H]4COP(=O)(S)O[C@H]4[C@@H](O)[C@H](n5cnc6c(=O)[nH]c(N)nc65)O[C@@H]4COP(=O)(S)O[C@H]4C[C@H](n5cc(C)c(=O)[nH]c5=O)O[C@@H]4COP(=O)(S)O[C@H]4[C@@H](O)[C@H](n5ccc(N)nc5=O)O[C@@H]4COP(=O)(S)O[C@H]4C[C@H](n5cc(C)c(=O)[nH]c5=O)O[C@@H]4CO)C3)[C@@H](COP(=O)(S)O[C@H]3[C@@H](O)[C@H](n4ccc(N)nc4=O)O[C@@H]3COP(=O)(S)O[C@H]3C[C@H](n4cc(C)c(=O)[nH]c4=O)O[C@@H]3COP(=O)(S)O[C@H]3C[C@H](n4cc(C)c(=O)[nH]c4=O)O[C@@H]3COP(=O)(S)O[C@H]3C[C@H](n4ccc5c(=O)[nH]c(N)nc54)O[C@@H]3COP(=O)(S)O[C@H]3[C@@H](O)[C@H](n4ccc(N)nc4=O)O[C@@H]3COP(=O)(S)O[C@H]3C[C@H](n4cc(C)c(=O)[nH]c4=O)O[C@@H]3COP(=O)(S)O[C@H]3[C@@H](O)[C@H](n4cnc5c(=O)[nH]c(N)nc54)O[C@@H]3COP(=O)(S)O[C@H]3C[C@H](n4cc(C)c(=O)[nH]c4=O)O[C@@H]3COP(=O)(S)O[C@H]3[C@@H](O)[C@H](n4ccc(N)nc4=O)O[C@@H]3COP(=O)(S)O[C@H]3C[C@H](n4cc(C)c(=O)[nH]c4=O)O[C@@H]3CO)O2)c(=O)[nH]c1=O (stereo partly drawn)
